Assay outcomes from PubChem BioAssay.
Sampled rows, rich in hits. Any-hit rate of the full collection: about 3.7%.
KCNQ1 act = potentiates or activates the human KCNQ1 potassium channel. P51787. CHO-K1 KCNQ1, thallium flux FluxOR fluorescence; active compounds read high. B-score at 10 µM. 310,000 compounds, 0.35% hits;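 active = fluorescence ratio B-score, a plate-corrected score, at least three library SD, with initial intensity B-score within 5 SD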
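Medium – assay buffer, equal DMSO in all wells · Material – CHO-K1 cell line with stable KCNQ1 potassium channel expression · Signal – kinetic FluxOR thallium fluorescence, 10-s 1-Hz baseline, 110-s post-stimulus read · Compound – single concentration per compound, DMSO matched to controls · Schedule – 37 °C overnight plating, 90-min dark dye load, 20-min compound pretreatment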
KCNK9 block = inhibitors of human KCNK9 two-pore domain potassium channel; Q9NPC2; HEK293 KCNK9, FluxOR thallium flux fluorescence; active compounds read low; B-score at 10 µM; 310,000 compounds, 1.2% hits; AID 488922;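 active = ratio B-score over 3 SD below the library mean, with starting fluorescence within 5 SD of its mean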;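 also: negative B-score means less thallium flux so channel inhibition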
Kir21 inh = Kir2.1 (mouse) channel inhibition. B-score at 10 µM. HEK293-Kir2.1, FluxOR thallium flux fluorescence; active compounds read low. 310,000 compounds, 0.85% hits;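 active = fluorescence ratio B-score at or below minus 3 SD of library scores, with starting-brightness B-score within 2 SD, cut at about -4.2 in these data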;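 also: channel flux triggered by added potassium and thallium sulfate stimulus; B-score of peak minus minimum fluorescence over baseline after thallium stimulus; more negative B-score means stronger Kir2.1 block with less thallium influx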
KCNK3 block = human KCNK3 channel inhibition, primary screen; O14649; AID 602410; B-score at 10 µM; 340,000 compounds, 0.84% hits; CHO-KCNK3 thallium flux, FluxOR fluorescence; active compounds read low;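 active = B-score under library mean minus 4 SD, starting fluorescence ratio at most library mean plus 5 SD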;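 also: more negative B-score means stronger inhibition of thallium flux through KCNK3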
hERG rescue = compounds protecting human hERG from proarrhythmic drug block | activation (rescue from dofetilide block), less the hit threshold, % at 10 µM | 310,000 compounds, 0.51% hits | CHO-hERG, FluxOR thallium flux, dofetilide IC70 present | Q12809;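 active = activation above the mean of controls blocked by dofetilide plus 5 SD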;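 also: thallium influx through hERG after potassium depolarization seen as dye fluorescence rise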
KCNQ1 block = blocks the human KCNQ1 potassium channel | P51787 | CHO-K1 KCNQ1, FluxOR thallium flux fluorescence; active compounds read high | B-score at 10 µM | 310,000 compounds, 1.3% hits;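 active = compounds whose thallium flux B-score, printed positive for inhibition, exceeds three library SD while starting fluorescence stays within three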;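 also: channel opened by potassium depolarization with thallium stimulus after 20 min compound exposure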
KCNQ1 inh valid = reconfirmed blocker of the human KCNQ1 potassium channel; shares compounds with KCNQ1 block; KCNQ1 cell line, FluxOR thallium flux fluorescence; inhibition, % at 10 µM; 1,600 compounds, 93% hits;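 active = primary screen active, with duplicate mean exceeding buffer control mean plus 3 SD of buffer wells, cut at about 28% in these data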;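 also: 0% = buffer control ratio and 100% = XE991 inhibitor control ratio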
CHO KCNQ1 ctr = counter-screen for KCNQ1 inhibitors: effect in parental CHO cells. AID 588366. 1,600 compounds, 21% hits. fluorescence ratio (Tl flux) at 10 µM. parental CHO-K1, FluxOR thallium flux fluorescence ratio; active compounds read low; zero means no signal rise above baseline. shares compounds with KCNQ1 block;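 active = mean of duplicate thallium-flux fluorescence ratios in parental host cells more than 5 SD below the buffer control mean, cut at about 0.38 in these data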;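 also: ratio is peak minus minimum fluorescence divided by baseline fluorescence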
KCNQ1 ephys val = confirmation of human KCNQ1 potassium channel inhibitors by electrophysiology. shares compounds with KCNQ1 block. KCNQ1-CHO cells, automated patch clamp current. calls only at 10 µM. 490 compounds, 20% hits. AID 624120;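 active = KCNQ1 current drop exceeding 3 SD of negative control wells, seen in both duplicate runs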;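 also: steady state current during a 2 s step from -80 to +40 mV; negative values mean current inhibition and positive values mean potentiation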
KCNQ2 inh = rat KCNQ2 inhibition in KCNQ1 inhibitor specificity screen. shares compounds with KCNQ1 block. KCNQ2 cells, FluxOR thallium flux fluorescence. inhibition, % at 10 µM. 1,600 compounds, 71% hits. AID 651746;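 active = mean percent inhibition of the KCNQ2 thallium signal more than 5 SD above the buffer-only control wells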;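 also: KCNQ2 expressed in CHO cells; 0% = buffer control wells and 100% = XE-991 inhibitor control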
Target sequence (O88943 whole entry, looked up): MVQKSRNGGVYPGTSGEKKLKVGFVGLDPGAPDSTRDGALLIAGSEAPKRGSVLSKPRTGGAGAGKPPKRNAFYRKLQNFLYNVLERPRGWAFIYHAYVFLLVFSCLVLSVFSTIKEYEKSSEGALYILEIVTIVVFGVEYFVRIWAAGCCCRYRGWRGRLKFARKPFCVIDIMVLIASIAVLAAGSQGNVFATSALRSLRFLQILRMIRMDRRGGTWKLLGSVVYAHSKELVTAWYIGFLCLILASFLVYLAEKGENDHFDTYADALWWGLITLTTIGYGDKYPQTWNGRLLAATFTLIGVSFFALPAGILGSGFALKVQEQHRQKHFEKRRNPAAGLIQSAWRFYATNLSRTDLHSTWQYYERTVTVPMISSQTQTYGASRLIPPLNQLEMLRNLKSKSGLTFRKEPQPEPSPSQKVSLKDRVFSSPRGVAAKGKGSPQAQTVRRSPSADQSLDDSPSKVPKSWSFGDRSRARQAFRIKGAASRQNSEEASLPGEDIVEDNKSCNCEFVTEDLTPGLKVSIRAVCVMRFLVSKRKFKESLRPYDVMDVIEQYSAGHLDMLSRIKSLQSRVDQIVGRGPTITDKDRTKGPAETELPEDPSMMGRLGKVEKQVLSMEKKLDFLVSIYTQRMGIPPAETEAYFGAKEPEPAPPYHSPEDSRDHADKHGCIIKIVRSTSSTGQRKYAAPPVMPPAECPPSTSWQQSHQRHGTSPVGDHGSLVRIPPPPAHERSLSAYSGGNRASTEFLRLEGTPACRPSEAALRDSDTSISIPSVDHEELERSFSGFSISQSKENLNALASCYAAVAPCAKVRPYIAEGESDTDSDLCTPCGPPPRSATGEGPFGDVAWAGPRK
KCNQ1 KCNE1 spec = human KCNQ1/KCNE1 inhibition in KCNQ1 specificity screen; 1,600 compounds, 77% hits; shares compounds with KCNQ1 block; KCNQ1/KCNE1 cells, FluxOR thallium flux fluorescence; inhibition, % at 10 µM; AID 652147;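 active = mean percent inhibition of duplicate wells above the buffer-only control mean plus 3 SD of those controls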;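 also: 0% = buffer only wells and 100% = XE-991 inhibitor control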
Starred values were filed as active, the others as inactive.

Screening Fc1ccc2[nH]c3c(NCc4ccccc4)ncnc3c2c1 returned KCNQ1 act inactive, KCNK9 block inactive, Kir21 inh -2.46, KCNK3 block inactive, hERG rescue -23.5, KCNQ1 block 7*, KCNQ1 inh valid 149.5*, CHO KCNQ1 ctr 0.404, KCNQ1 ephys val inactive, KCNQ2 inh 73.0%* and KCNQ1 KCNE1 spec 75.5%*.
For Cc1[nH]c2c(ccc3cccnc32)c1C the results were KCNQ1 act inactive, KCNK9 block inactive, Kir21 inh -0.29, KCNK3 block inactive, hERG rescue -8.7 and KCNQ1 block inactive.
For COCCN(C(=O)CSc1nc(-c2ccccc2)cn1N)c1c(N)n(Cc2ccccc2)c(=O)[nH]c1=O the results were KCNQ1 act inactive, KCNK9 block inactive, Kir21 inh 0.1, KCNK3 block inactive, hERG rescue -17.2 and KCNQ1 block inactive.
CC(C)C(NCC(=O)Nc1ccccc1C(=O)NC1CC1)c1ccccc1 (stereo unspecified) was read as KCNK3 block inactive.
`Cc1cccc(OCC(=O)Nc2ccc3c(c2)nc(CCN2CCN(C)CC2)n3C)c1` gave KCNQ1 act inactive, KCNK9 block inactive, Kir21 inh -0.05, KCNK3 block inactive, hERG rescue -5.2, KCNQ1 block 9*, KCNQ1 inh valid 0.0, CHO KCNQ1 ctr 0.501, KCNQ2 inh inactive and KCNQ1 KCNE1 spec inactive.
For CC(NC(=S)NC1CCCCC1)c1ccc(C(C)(C)C)cc1 (stereo unspecified) the results were KCNQ1 act inactive, KCNK9 block inactive, Kir21 inh 1.61, KCNK3 block inactive, hERG rescue -5.2, KCNQ1 block 8*, KCNQ1 inh valid 104.5*, CHO KCNQ1 ctr 0.558, KCNQ1 ephys val inactive, KCNQ2 inh inactive and KCNQ1 KCNE1 spec 77.0%*.
Screening Cc1nc2ccccc2nc1N1CCCCC1 returned KCNK3 block inactive.
O=C1C2C3C=CC(C3)C2C(=O)N1/N=C/c1ccc(-c2ccccc2[N+](=O)[O-])o1 (stereo unspecified) was read as KCNQ1 act inactive, KCNK9 block inactive, Kir21 inh 0.01, KCNK3 block inactive, hERG rescue -4.0 and KCNQ1 block inactive.
Screening O=C(O)C(O)(c1ccccc1)C(O)c1ccccc1 (stereo unspecified) returned KCNQ1 act inactive, KCNK9 block inactive, Kir21 inh 1.13, KCNK3 block inactive, hERG rescue -5.2 and KCNQ1 block inactive.
For CC(C)Cn1c(N)c(C(=O)COC(=O)CCc2nc3ccccc3s2)c(=O)n(C)c1=O the results were KCNQ1 act inactive, KCNK9 block inactive, Kir21 inh -0.78, KCNK3 block inactive, hERG rescue -20.1, KCNQ1 block 8*, KCNQ1 inh valid 132.5*, CHO KCNQ1 ctr 0.437, KCNQ1 ephys val inactive, KCNQ2 inh 84.0%* and KCNQ1 KCNE1 spec 96.5%*.
For Cc1ccc(-n2nnc3c(=O)n(CC(=O)NCC4CCCO4)cnc32)cc1 (stereo unspecified) the results were KCNQ1 act inactive, KCNK9 block inactive, Kir21 inh 0.19, KCNK3 block inactive, hERG rescue -10.1 and KCNQ1 block inactive.
For COc1ccc(C(c2c(O)ccc3ccccc23)N2CCOCC2)c(OC)c1 (stereo unspecified) the results were KCNQ1 act inactive, KCNK9 block inactive, Kir21 inh 1.26, KCNK3 block inactive, hERG rescue -31.4, KCNQ1 block 7*, KCNQ1 inh valid 113.0*, CHO KCNQ1 ctr 0.349*, KCNQ2 inh 108.3%* and KCNQ1 KCNE1 spec 141.5%*.
`CCCc1cc(=O)oc2cc(C)cc(OCC(=O)Nc3cccnc3)c12` gave KCNQ1 act inactive, KCNK9 block inactive, Kir21 inh -0.04, KCNK3 block inactive, hERG rescue -2.4 and KCNQ1 block inactive.
O=C(COC(=O)c1cc(S(=O)(=O)N2CCCCC2)ccc1N1CCOCC1)NC1CCCCC1 was read as KCNQ1 act inactive, KCNK9 block inactive, Kir21 inh 0.32, KCNK3 block inactive, hERG rescue -10.8 and KCNQ1 block inactive.
`O=C(Nc1ccc(OC(F)(F)F)cc1)Oc1ccccc1N1CCOCC1` gave KCNQ1 act inactive, KCNK9 block inactive, Kir21 inh -0.37, KCNK3 block inactive, hERG rescue -8.4, KCNQ1 block 6*, KCNQ1 inh valid 49.5*, CHO KCNQ1 ctr 0.495, KCNQ2 inh 70.0%* and KCNQ1 KCNE1 spec 39.0%*.
For O=C(CCc1c[nH]c2ccccc12)N1CCN(S(=O)(=O)c2ccc(F)cc2)CC1 the results were KCNK3 block inactive.
`COc1cccc(OC)c1Oc1ccc(C(F)(F)F)cn1` gave KCNQ1 act inactive, KCNK9 block inactive, Kir21 inh -1.4, KCNK3 block inactive, hERG rescue 3.5, KCNQ1 block 7*, KCNQ1 inh valid 85.0*, CHO KCNQ1 ctr 0.437, KCNQ2 inh inactive and KCNQ1 KCNE1 spec 82.5%*.
O=C(CCN1CCC(c2ccccc2)C1)c1ccc2c(c1)OCCO2 (stereo unspecified) was read as KCNQ1 act inactive, KCNK9 block inactive, Kir21 inh -2.34, KCNK3 block inactive, hERG rescue -16.1, KCNQ1 block 6*, KCNQ1 inh valid 45.0*, CHO KCNQ1 ctr 0.428, KCNQ2 inh 60.0%* and KCNQ1 KCNE1 spec 55.5%*.
Screening CCOc1ccc(/C=C2\SC(=S)NC2=O)cc1OC returned KCNQ1 act inactive, KCNK9 block inactive, Kir21 inh 1.19, KCNK3 block inactive, hERG rescue -11.7 and KCNQ1 block inactive.
For CN(c1ccccc1)S(=O)(=O)c1cccc(NC(=O)COc2ccccc2)c1 the results were KCNK3 block inactive.
Screening CCOC(=O)C1CCCN(S(=O)(=O)c2cc3c4c(c2)CCC(=O)N4CCC3)C1 (stereo unspecified) returned KCNQ1 act inactive, KCNK9 block inactive, Kir21 inh -0.48, KCNK3 block inactive, hERG rescue -10.6 and KCNQ1 block inactive.
